These results are taken from ChEMBL document CHEMBL3585255, “The Cephalostatins. 24. Isolation, Structure, and Cancer Cell Growth Inhibition of Cephalostatin 20” (2015).

Where only a bound is given, the exact number is not on record here.

Assay type in all cases: functional
One assay has as its system DU-145. Nature of the assay: Cytotoxicity against human DU145 cells after 48 hrs by sulforhodamine B assay. The following applies: DU-145, 48 h. Summed up: (§1)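 Cells in RPMI1640 with 5% fetal bovine serum were plated in 96-well plates and incubated 24 h before serial dilutions of compound were added. After 48 h exposure, cells were fixed with trichloroacetic acid and stained with sulforhodamine B, and optical density was read on a plate reader. GI50, the concentration giving 50% reduction in net protein increase, was calculated from the OD data.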
(In SRB staining, fixed cells bind dye roughly in proportion to their protein.)

Assay [1] can be described thus: Cytotoxicity against human KM20L2 cells after 48 hrs by sulforhodamine B assay. The following applies: KM-20L2, 48 h. In outline: as §1
Assay [2] is described as follows: Cytotoxicity against human BxPC3 cells after 48 hrs by sulforhodamine B assay. The following applies: BXPC-3, 48 h. In outline:
as §1

For a further assay, the system named is SF-268. Nature of the assay: Cytotoxicity against human SF268 cells after 48 hrs by sulforhodamine B assay. The following applies: SF-268, 48 h. Summed up: as §1
The test system of the next assay is MCF7. Nature of the assay: Cytotoxicity against human MCF7 cells after 48 hrs by sulforhodamine B assay. The following applies: MCF7, 48 h. Summed up: as §1
The subject of another assay is NCI-H460. Kind of assay: Cytotoxicity against human NCI-H460 cells after 48 hrs by sulforhodamine B assay. As to conditions: NCI-H460, 48 h. In outline: as §1

A word on the GI50: it is the concentration at which growth is held to half of that of the control.

Consider `C[C@@H]1[C@]2(O[C@H]3C=C4[C@@H]5CC[C@H]6Cc7nc8c(nc7C[C@]6(C)[C@H]5C[C@@H](O)[C@]4(C)[C@]31O)C[C@@H]1CC[C@H]3C4=C[C@@H]5O[C@]6(O[C@](C)(CO)C[C@H]6O)[C@@H](C)[C@]5(O)[C@@]4(C)[C@H](O)C[C@@H]3[C@@]1(C)[C@H]8O)O[C@](C)(CO)C[C@H]2O` [CEPHALOSTATIN 13], for which the GI50 with DU-145 came to 1100 nM; in assay [1], 470 nM; in assay [2], 310 nM; with SF-268 it was 340 nM; with MCF7, 290 nM; in the assay with NCI-H460, 370 nM.

`C[C@@H]1[C@]2(O[C@H]3C=C4[C@@H]5CC[C@H]6Cc7nc8c(nc7C[C@]6(C)[C@H]5C[C@@H](O)[C@]4(C)[C@]31O)C[C@@H]1CC[C@H]3C4=CC[C@@H]5[C@H](C)[C@@]6(OC[C@]45C(=O)C[C@]3(O)[C@@]1(C)C8)OC(C)(C)[C@@H](C)[C@H]6O)O[C@](C)(CO)C[C@H]2O` [CEPHALOSTATIN 3]: the GI50 in the assay on DU-145 amounted to 0.16 nM; in assay [1], 0.096 nM; in assay [2], 0.043 nM; in the assay on SF-268, 0.58 nM; in the assay with MCF7, 0.032 nM; in the assay on NCI-H460, 0.043 nM.

In the case of `C[C@@H]1[C@H]2C[C@@H]3O[C@@]34[C@]3(O)CC[C@H]5Cc6nc7c(nc6C[C@]5(C)C3=CC(=O)[C@]24CO[C@]12OC(C)(C)[C@@H](C)[C@H]2O)C[C@@H]1CC[C@H]2C3=C[C@@H]4O[C@]5(O[C@](C)(CO)C[C@H]5O)[C@@H](C)[C@]4(O)[C@@]3(C)[C@H](O)C[C@@H]2[C@@]1(C)C7` [CEPHALOSTATIN 15], the 50% growth inhibitory concentration (GI50) was determined as 140 nM with DU-145; 63 nM in assay [1]; 50 nM in assay [2]; 63 nM with SF-268; 45 nM with MCF7; 68 nM in the assay on NCI-H460.

`C[C@@H]1[C@H]2C[C@@H]3O[C@@]34[C@]3(O)CC[C@H]5Cc6nc7c(nc6C[C@]5(C)C3=CC(=O)[C@]24CO[C@]12OC(C)(C)C[C@H]2O)C[C@@H]1CC[C@H]2C3=C[C@@H]4O[C@]5(O[C@](C)(CO)C[C@H]5O)[C@@H](C)[C@]4(O)[C@@]3(C)[C@H](O)C[C@@H]2[C@@]1(C)C7` [CEPHALOSTATIN 14]: the GI50 in the assay with DU-145 turned out to be 130 nM; in assay [1], 35 nM; in assay [2], 35 nM; in the assay on SF-268 it was 80 nM; in the assay with MCF7 it was 28 nM; with NCI-H460, 32 nM.

Take `CO[C@H]1c2nc3c(nc2C[C@@H]2CC[C@H]4C5=CC[C@@H]6[C@@H](C)[C@]7(OC[C@]56C(=O)C[C@@H]4[C@]21C)OC(C)(C)C[C@H]7O)C[C@@]1(C)[C@@H](CC[C@H]2C4=C[C@@H]5O[C@]6(O[C@](C)(CO)C[C@H]6O)[C@@H](C)[C@]5(O)[C@@]4(C)[C@H](O)C[C@@H]21)C3` [CEPHALOSTATIN 11]: the GI50 was determined as 23 nM with DU-145; 6.3 nM in assay [1]; 4.9 nM in assay [2]; 27 nM with SF-268; 4.1 nM in the assay with MCF7; 5.4 nM in the assay with NCI-H460.

Consider `C[C@@H]1[C@]2(O[C@H]3C=C4[C@@H]5CC[C@H]6Cc7nc8c(nc7C[C@]6(C)[C@H]5C[C@@H](O)[C@]4(C)[C@]31O)C[C@@H]1CC[C@H]3[C@@]45O[C@@H]4C[C@@H]4[C@H](C)[C@@]6(OC[C@@]45C(=O)C[C@]3(O)[C@@]1(C)C8)OC(C)(C)C[C@H]6O)O[C@](C)(CO)C[C@H]2O` [CEPHALOSTATIN 4], for which the GI50 was 31 nM in the assay with DU-145; 39 nM in assay [1]; 36 nM in assay [2]; 21 nM in the assay on SF-268; 43 nM with MCF7; 44 nM in the assay on NCI-H460.

On to `C[C@@H]1C[C@]2(O[C@H]3C=C4[C@@H]5CC[C@H]6Cc7nc8c(nc7C[C@]6(C)[C@H]5C[C@@H](O)[C@]4(CO)[C@H]3[C@@H]2C)C[C@@H]2CC[C@H]3C4=C[C@@H]5O[C@]6(O[C@](C)(CO)C[C@H]6O)[C@@H](C)[C@]5(O)[C@@]4(C)[C@H](O)C[C@@H]3[C@@]2(C)C8)OC1(C)C` [CEPHALOSTATIN 8], for which the GI50 with DU-145 is more than 1100 nM; in assay [1], 47 nM; in assay [2], 26 nM; in the assay on SF-268, 150 nM; in the assay with MCF7 it was 26 nM; with NCI-H460, 15 nM.

In the case of `C[C@H]1[C@@H](O)C2(Oc3cc4c(c5c3[C@H](C[C@H]5O)[C@@H]2C)CC[C@H]2Cc3nc5c(nc3C[C@]42C)C[C@@H]2CC[C@H]3C4=C[C@@H]6O[C@@]7(C[C@]6(O)[C@@]4(C)[C@H](O)C[C@@H]3[C@@]2(C)C5)O[C@](C)(CO)C[C@H]7O)OC1(C)C` (stereo partly drawn) [CEPHALOSTATIN 5], the GI50 with DU-145 amounted to 120 nM; in assay [1], 100 nM; in assay [2], 330 nM; in the assay on SF-268, 440 nM; in the assay with MCF7, 340 nM; with NCI-H460, 150 nM.
